Data taken from ChEMBL document CHEMBL2439990, “Serendipity in drug-discovery: a new series of 2-(benzyloxy)benzamides as TRPM8 antagonists” (Bioorg Med Chem Lett, 2013).

What was measured:
[1] = target: Transient receptor potential cation channel subfamily M member 8 (Homo sapiens, UniProt Q7Z2W7); experiment: Inhibition of human TRPM8 (unknown origin) expressed in HEK293 cells assessed as inhibition of WS12-induced Ca2+ elevation by FLIPR assay; format: cell-based
Outline: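 IC50 values plus modified Kb values computed from the geometric mean of agonist EC50 and slope. At least three independent experiments.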

[2] = Apparent intrinsic clearance in human liver microsomes; format: ADME, Microsome; conditions: read-out: CLH(app)
[3] = Lipophilicity, log D of the compound at pH 7.4; format: physicochemical; conditions: buffer
[4] = Half life in DMSO/aqueous buffer assessed as N-(2-(4-(benzyloxy)-3-methoxybenzylamino)ethyl)thiophene-2-carboxamide formation; format: physicochemical
Rattus norvegicus = organism: Rattus norvegicus; experiment: Inhibition of rat calcium channel L-site diltiazem binding site at 10 uM

| IC50 [1] | Kb [1] | Compound | also measured |
| --- | --- | --- | --- |
| 8780 nM | 5130 nM | CC(C)N(C(=O)c1ccccc1OCc1ccccc1)[C@@H]1CCC[C@H](N)C1 (racemic) |  |
| 6780 nM | 4590 nM | CCN(C(=O)c1ccccc1OCc1ccc(C#N)cc1)C1CCCC(N)C1 (racemic) |  |
|  | > 2000 nM | CCN(C(=O)c1ccccc1Cc1ccccc1)[C@@H]1CCC[C@H](N)C1 (racemic) |  |
| 85.4 nM | 72 nM | CCN(C(=O)c1ccccc1OCc1ccccc1Cl)[C@H]1CCC[C@@H](N)C1 |  |
|  | > 10000 nM | NC1CCN(C(=O)c2ccccc2OCc2ccccc2)C1 (configuration not stated) |  |
| 1240 nM | 443 nM | NCCN(Cc1cccs1)C(=O)c1ccccc1OCc1ccccc1 | microsomal CLint [2]: 149 µL/min/mg; logD [3]: 1.6 |
|  | > 2000 nM | CCN(C(=O)c1cnccc1OCc1ccccc1)[C@@H]1CCC[C@H](N)C1 (racemic) |  |
|  |  | O=C1NC(c2cccc([N+](=O)[O-])c2)=CCN1c1ccccc1O [ICILLIN] | EC50 [1]: 300 nM |
| 1850 nM | 1250 nM | CCN(C(=O)c1ccccc1OCc1ccccc1C#N)C1CCCC(N)C1 (racemic) |  |
|  | 4860 nM | CCN(C(=O)c1ccccc1OCc1ccccc1)C1CCCNC1 (configuration not stated) |  |
|  | > 5000 nM | CCN(C(=O)c1ccccc1OCc1ccccc1)[C@@H]1CCC[C@H](NC(C)=O)C1 (racemic) |  |
| 291 nM | 246 nM | CCN(C(=O)c1ccccc1OCc1ccccc1C)[C@H]1CCC[C@@H](N)C1 |  |
|  | 7.8 nM | COc1cc(CN(CCN)C(=O)O[C@@H](C)c2ccccc2)ccc1OCc1ccccc1 |  |
|  | > 10000 nM | CN(C(=O)c1ccccc1OCc1ccccc1)[C@@H]1CCNC1 |  |
|  | > 2000 nM | CCN(C(=O)c1ccccc1-c1ccccc1)[C@@H]1CCC[C@H](N)C1 (racemic) |  |
| 1400 nM | 1560 nM | CCCCN(C(=O)c1ccccc1OCc1ccccc1)[C@@H]1CCC[C@H](N)C1 (racemic) |  |
| 2010 nM | 2250 nM | N[C@H]1CCC[C@@H](N(C(=O)c2ccccc2OCc2ccccc2)C2CC2)C1 (racemic) |  |
|  | 1400 nM | CCN(C(=O)c1ccccc1OCc1ccccc1)[C@@H]1CCC[C@@H](N)C1 (racemic) |  |
| 3150 nM | 3670 nM | CN(C(=O)c1ccccc1OCc1ccccc1)[C@@H]1CCC[C@H](N)C1 (racemic) |  |
|  | 8.4 nM | COc1cc(CN(CCN)C(=O)c2cccs2)ccc1OCc1ccccc1 | t1/2 [4]: < 2 h |
|  | > 10000 nM | NN1CCN(C(=O)c2ccccc2OCc2ccccc2)CC1 |  |
|  | > 5000 nM | CCN(C(=O)c1ccccc1OCc1ccccc1)C1CCNC1 (configuration not stated) |  |
|  | > 10000 nM | O=C(c1ccccc1OCc1ccccc1)N1C[C@H]2CNC[C@H]2C1 |  |

| IC50 [1] | Kb [1] | Compound | also measured |
| --- | --- | --- | --- |
|  | > 2000 nM | CCN(C(=O)c1cccnc1OCc1ccccc1)[C@@H]1CCC[C@H](N)C1 (racemic) |  |
|  | > 2000 nM | CCN(C(=O)c1ccncc1OCc1ccccc1)[C@@H]1CCC[C@H](N)C1 (racemic) |  |
|  | > 10000 nM | O=C(c1ccccc1OCc1ccccc1)N1CCNCC1 |  |
|  | > 5000 nM | CCN(C(=O)c1ccccc1OCc1ccccc1)[C@@H]1CC[C@H](N)C1 (racemic) |  |
| 29.9 nM | 13 nM | CCN(C(=O)c1ccccc1OCc1ccccc1Cl)[C@@H]1CCC[C@H](N)C1 |  |
|  | 280 nM | CCN(C(=O)c1ccccc1COc1ccccc1)[C@@H]1CCC[C@H](N)C1 (racemic) |  |
| 21.1 nM | 17.8 nM | CCN(C(=O)c1ccccc1OCc1ccccc1F)[C@@H]1CCC[C@H](N)C1 | microsomal CLint [2]: < 8 µL/min/mg; logD [3]: 0.7 |
|  |  | COc1ccc(NC(=O)[C@@H]2C[C@H](C)CC[C@H]2C(C)C)cc1 [ACOLTREMON] | EC50 [1]: 40 nM |
| 96.9 nM | 96.6 nM | CCN(C(=O)c1ccccc1OCc1cccc(Cl)c1)C1CCCC(N)C1 (racemic) |  |
|  | 1130 nM | CCN(C(=O)c1ccccc1OCc1ccccc1)[C@H]1CCC[C@@H](N)C1 |  |
| 435 nM | 367 nM | CCN(C(=O)c1ccccc1OCc1ccccc1F)[C@H]1CCC[C@@H](N)C1 |  |
|  | > 5000 nM | CCN(C(=O)c1ccccc1OCc1ccccc1)C1CCNCC1 |  |
| 15.1 nM | 12.7 nM | CCN(C(=O)c1ccccc1OCc1ccccc1C)[C@@H]1CCC[C@H](N)C1 |  |
| 1230 nM | 1430 nM | CCCN(C(=O)c1ccccc1OCc1ccccc1)[C@@H]1CCC[C@H](N)C1 (racemic) |  |
| 493 nM | 491 nM | CCN(C(=O)c1ccccc1OCc1cccc(C#N)c1)C1CCCC(N)C1 (racemic) |  |
|  | 2600 nM | CCN(C(=O)c1ccccc1OCc1ccccc1)[C@@H]1CC[C@@H](N)C1 (racemic) |  |
|  | < 100 nM | CCN(C(=O)c1ccccc1OCc1ccccc1)C1CCCC(N)C1 (racemic) |  |
|  | > 2000 nM | CCN(C(=O)c1ccccc1OCC(C)C)[C@@H]1CCC[C@H](N)C1 (racemic) |  |
| 1360 nM | 794 nM | N[C@H]1CCC[C@@H](N(C(=O)c2ccccc2OCc2ccccc2)C2CCC2)C1 (racemic) |  |
| 19.3 nM | 16.1 nM | CCN(C(=O)c1ccccc1OCc1ccc(Cl)cc1)[C@@H]1CCC[C@H](N)C1 | microsomal CLint [2]: < 10 µL/min/mg; logD [3]: 1.3 |
| 254 nM | 214 nM | CCN(C(=O)c1ccccc1OCc1ccc(Cl)cc1)[C@H]1CCC[C@@H](N)C1 |  |
| 593 nM | 665 nM | N[C@H]1CCC[C@@H](N(CC2CC2)C(=O)c2ccccc2OCc2ccccc2)C1 (racemic) |  |
| 76.2 nM | 56.3 nM | CCN(C(=O)c1ccccc1OCc1ccccc1)[C@@H]1CCC[C@H](N)C1 | microsomal CLint [2]: < 8 µL/min/mg; logD [3]: 0.6; inhibition (Rattus norvegicus): 61% |
